The subject of series [1] is Mus musculus. Description: Antifibrotic activity against BLM-induced lung injury C57BL/6 mouse model assessed as reduction in collagen thickness at 80 mg/kg, po qd pretreated with compound for 1 hr followed by BLM treatment and measured on day 21 by Masson trichrome staining based analysis. Type of series: functional, organism-based. As to conditions: time 21.0 day. A digest of the protocol:
(§1)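 BLM model: pharyngeal aspiration 0.02U/50µl; oral daily dosing in saline from 1 h pre-BLM; day 21 sacrifice. Lungs fixed 48 h in 10% buffered formalin at room temperature, paraffin-embedded, 4 µm sections. Stains: H&E for infiltrate, Masson's trichrome or Picrosirius Red for stromal fibres.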

In series [2] the test system is Mus musculus. In words: Antifibrotic activity against BLM-induced lung injury C57BL/6 mouse model assessed as decrease in inflammatory interstitial infiltrate at 80 mg/kg, po qd pretreated with compound for 1 hr followed by BLM treatment and measured on day 21 by H and E staining based histological analysis. The class given is functional, organism-based. The note with it: time 21.0 day. A digest of the protocol: as §1

Series [3] has as its system Mus musculus. In words: Antifibrotic activity against Pseudomonas aeruginosa-induced pulmonary fibrosis C57BL/6 mouse model assessed as effect on nitrotyrosine expression at 80 mg/kg, os qd […] and measured after 7 days by immunohistochemistry analysis. The class given is functional, organism-based. As to conditions: time 7.0 day, tested as the 2H-labelled form. A digest of the protocol:
(§2)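 Mucoid P. aeruginosa NH57388A in agar beads, ~1×10^6 CFU per mouse, given trans-tracheally under isoflurane. Compound 80 mg/kg orally daily from 1 h post-instillation for 7 days, n=10. Lung sections 8 µm from formaldehyde-fixed paraffin blocks. Anti-nitrotyrosine or anti-PAR 1:500 overnight, avidin-biotin peroxidase detection. Densitometry of positive pixels; mean ± S.E.M.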

Series [4] relates to Mus musculus. Description: Antifibrotic activity against Pseudomonas aeruginosa-induced pulmonary fibrosis C57BL/6 mouse model assessed as decrease in lung inflammation at 80 mg/kg, os qd pretreated with compound for 1 hr followed by Pseudomonas aeruginosa instillation and measured after 7 days by immunohistochemistry analysis. Type of series: functional, organism-based. As to conditions: time 7.0 day.

In series [5] the test system is Mus musculus. In words: Antifibrotic activity against BLM-induced lung injury C57BL/6 mouse model assessed as reduction in accumulation of immune cells bronchoalveolar lavage at 80 mg/kg, po qd pretreated with compound for 1 hr followed by BLM treatment and measured on day 21 by trypan blue staining based hemocytometer analysis. The class given is functional, organism-based. A digest of the protocol:
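BLM model with aspiration, oral daily dosing in saline from 1 h pre-challenge, and day-21 endpoint. Lavage via tracheal cannula with 1 mL aliquots of ice-cold Ca/Mg-free phosphate medium, pH 7.4. Cells pelleted at 500×g, 5 min, 4 °C, then washed and resuspended. Counted by trypan blue exclusion on a hemocytometer.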

Series [6] has as its system Mus musculus. In words: Antifibrotic activity against Pseudomonas aeruginosa-induced pulmonary fibrosis C57BL/6 mouse model assessed as reduction in MPO level at 80 mg/kg, os qd […] and measured after 7 days by spectrophotometric analysis. As to conditions: time 7.0 day, tested as the 2H-labelled form. The class given is functional, organism-based. A digest of the protocol:
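Pseudomonas bead model, 80 mg/kg oral daily for 7 days from 1 h post-instillation. Lungs homogenized in 0.5% HTAB/10 mM potassium phosphate pH 7 and spun 20,000×g, 30 min, 4 °C. Supernatant reacted with 0.1 mM H2O2 and 1.6 mM tetramethylbenzidine, A650 read. Unit = 1 µmol H2O2 degraded/min at 37 °C; per g wet tissue.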

For series [7], the system named is Mus musculus. Description: Antifibrotic activity against BLM-induced lung injury C57BL/6 mouse model assessed as reduction in lung wet/dry ratio by measuring liquid accumulation at 80 mg/kg, po qd pretreated with compound for 1 hr followed by BLM treatment and measured on day 21. The class given is functional, organism-based. The note with it: time 21.0 day. A digest of the protocol: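 At day 21 after BLM aspiration (compound given orally daily from 1 h pre-BLM), lungs harvested free of extraneous tissue and weighed wet. Dried 72 h at 100°C and reweighed. Water content = wet minus dry weight.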

Series [8] deals with Mus musculus. Description: Antifibrotic activity against Pseudomonas aeruginosa-induced pulmonary fibrosis C57BL/6 mouse model assessed as effect on collagen deposition at 80 mg/kg, os qd pretreated with compound for 1 hr followed by Pseudomonas aeruginosa instillation and measured after 7 days by Masson trichrome staining based analysis. The class given is functional, organism-based. The note with it: time 7.0 day, tested as the 2H-labelled form.

The test system of series [9] is Mus musculus. Description: Antifibrotic activity against Pseudomonas aeruginosa-induced pulmonary fibrosis C57BL/6 mouse model assessed as reduction in accumulation of immune cells bronchoalveolar lavage at 80 mg/kg, os qd pretreated with compound for 1 hr followed by Pseudomonas aeruginosa instillation and measured after 7 days by trypan blue staining based hemocytometer analysis. Type of series: functional, organism-based. The note with it: time 7.0 day. A digest of the protocol:
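Day 7 after trans-tracheal Pseudomonas bead instillation, with oral 80 mg/kg daily dosing. Trachea cannulated, lungs washed once with 0.5 mL Dulbecco's PBS. Fluid spun, then total pelleted cells counted with trypan blue on a hemocytometer.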

For series [10], the system named is Mus musculus. Description: Antifibrotic activity against Pseudomonas aeruginosa-induced pulmonary fibrosis C57BL/6 mouse model assessed as effect on poly(ADP-ribose) polymerase level at 80 mg/kg, os qd […] and measured after 7 days by immunohistochemistry analysis. Type of series: functional, organism-based. As to conditions: time 7.0 day, tested as the 2H-labelled form. A digest of the protocol:
as §2

Series [11] deals with Mus musculus. Description: Antifibrotic activity against Pseudomonas aeruginosa-induced pulmonary fibrosis C57BL/6 mouse model assessed as reduction in inflammatory interstitial infiltrate at 80 mg/kg, os qd pretreated with compound for 1 hr followed by Pseudomonas aeruginosa instillation and measured after 7 days by H and E staining based histological analysis. As to conditions: time 7.0 day. The class given is functional, organism-based. A digest of the protocol:
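Pseudomonas bead lung model, day 7, with oral 80 mg/kg daily treatment. Biopsies fixed in 10% formaldehyde in PBS at room temperature and stained with H&E. Five random fields per sample at ×100 scored for severity by a blinded observer.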

Series [12] deals with Mus musculus. In words: Antifibrotic activity against BLM-induced lung injury C57BL/6 mouse model assessed as decrease in MPO level at 80 mg/kg, po qd pretreated with compound for 1 hr followed by BLM treatment and measured on day 21 by colorimetric assay. The class given is functional, organism-based. The note with it: time 21.0 day. A digest of the protocol: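 BLM 0.02U/50µl given by pharyngeal aspiration under isoflurane. Compound in 0.9% NaCl, or saline vehicle, by gavage 1 h before BLM, then daily. Mice killed day 21. Lung MPO measured with a colorimetric kit per the manufacturer. Unit = enzyme degrading 1 μM peroxide/min at 37°C, expressed as U/mg wet tissue.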

The subject of series [13] is Mus musculus. In words: Inhibition of Pseudomonas aeruginosa-induced apoptosis in C57BL/6 mouse at 80 mg/kg, os qd pretreated with compound for 1 hr followed by Pseudomonas aeruginosa instillation and measured after 7 days by TUNEL assay. Type of series: functional, organism-based. The note with it: time 7.0 day, tested as the 2H-labelled form. A digest of the protocol:
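Lung sections from the day-7 Pseudomonas model (oral 80 mg/kg daily) treated with 15 µg/ml proteinase K for 15 min at RT, then 3% H2O2 for 5 min. TdT with biotinylated dUTP applied, 37 °C 90 min. HRP-conjugated antibody 30 min, then DAB. TUNEL-positive cells quantified.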

Series [14] deals with Mus musculus. Description: Antifibrotic activity against BLM-induced lung injury C57BL/6 mouse model assessed as reduction in collagen thickness at 80 mg/kg, po qd pretreated with compound for 1 hr followed by BLM treatment and measured on day 21 by picrosirius red staining method. The class given is functional, organism-based. The note with it: time 21.0 day. A digest of the protocol:
as §1

Series [15] in a line: Drug metabolism in mouse plasma assessed as 7-theophylline acetic acid formation by measuring fold increase measured at 30 mins. Type of series: ADME, cell-free. As to conditions: 0.5 h. A digest of the protocol:
(§3)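 Plasma from mice dosed 20 mg/Kg i.v. or 80 mg/Kg by oral gavage, sampled sublingually under isoflurane pre-dose to 24 h (n=3), K3EDTA. Caffeine internal standard, trichloroacetic acid precipitation. Kinetex C18 UHPLC-MS, positive full-scan/PRM. Metabolites quantified against calibration curves.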

Series [16] can be described thus: Drug metabolism in mouse plasma assessed as 7-((1,3-dioxol-2-yl)methyl)-1,3-dimethyl-1H-purine-2,6(3H,7H)-dione formation measured upto 6 hrs. Type of series: ADME, cell-free.
Series [17] in a line: Drug metabolism in mouse plasma assessed as dm-doxophylline formation measured upto 4 hrs. Type of series: ADME, cell-free. A digest of the protocol:
as §3

A short description of series [18]: Drug metabolism in mouse plasma assessed as Etophylline formation measured upto 4 hrs. Type of series: ADME, cell-free. A digest of the protocol: as §3
The nature of series [19]: Drug metabolism in mouse plasma assessed as Theophylline formation measured upto 4 hrs. The class given is ADME, cell-free. A digest of the protocol:
as §3

Calls of active or inactive are those of the source. The calls are words filed in the database; no cut-off is given here.

For the compound `Cn1c(=O)c2c(ncn2CC2OCCO2)n(C)c1=O`, the outcome with Mus musculus [1], in the series on Mus musculus [1] (tested as the 2H-labelled form), with Mus musculus [2], in the series with Mus musculus [2] (tested as the 2H-labelled form), with Mus musculus [3] and in the series with Mus musculus [4] was Active. For the same compound, the result in the series on Mus musculus [4] (tested as the 2H-labelled form), in the series with Mus musculus [5], in the series with Mus musculus [5] (tested as the 2H-labelled form), in the series on Mus musculus [6], in the series with Mus musculus [7] and with Mus musculus [7] (tested as the 2H-labelled form) was Active. In addition, the outcome with Mus musculus [8], in the series with Mus musculus [9], in the series with Mus musculus [9] (tested as the 2H-labelled form), in the series with Mus musculus [10], in the series on Mus musculus [11] and in the series with Mus musculus [11] (tested as the 2H-labelled form) was Active. The outcome in the series with Mus musculus [12], in the series with Mus musculus [12] (tested as the 2H-labelled form), in the series on Mus musculus [14] and with Mus musculus [14] (tested as the 2H-labelled form) was Active. Further, the inhibition result with Mus musculus [13] was “Active”.
Turning to `[2H]C1([2H])OC(Cn2cnc3c2c(=O)n(C)c(=O)n3C)OC1([2H])[2H]`, the “fold change (FC)” value in series [15] turned out to be 3. Further, the Drug metabolism result in series [16] is reported as “Metabolite_Notdetected”; in series [17] it was “Metabolite_Detected”; in series [18], “Metabolite_Notdetected”; in series [19], “Metabolite_Detected”.
